# Results pooled from the literature.
# Lines come from different studies, so protocols differ.
# Target: Adenosine receptor A1 (ADORA1, Homo sapiens, UniProt P30542)
# Residues used in one study (P30542 1-326): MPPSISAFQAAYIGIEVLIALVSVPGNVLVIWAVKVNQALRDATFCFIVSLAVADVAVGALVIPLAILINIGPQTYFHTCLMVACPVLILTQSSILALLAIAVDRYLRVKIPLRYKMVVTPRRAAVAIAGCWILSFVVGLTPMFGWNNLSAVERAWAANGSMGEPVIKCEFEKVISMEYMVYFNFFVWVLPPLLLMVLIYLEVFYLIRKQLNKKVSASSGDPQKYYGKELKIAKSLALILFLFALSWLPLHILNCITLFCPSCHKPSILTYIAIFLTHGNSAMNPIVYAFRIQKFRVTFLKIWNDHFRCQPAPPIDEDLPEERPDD
Structure (SMILES),observed,method,tested at,inhibition [%]
CCN(CC)CCCC[C@H](NC(=O)[C@H](CC(C)C)NC(=O)[C@H](C)NC(=O)[C@H](Cc1ccccc1)NC(=O)c1ccc(C(C)(C)C)cc1)C(=O)N[C@@H](CO)C(=O)OC,ligand displacement,radioligand,10 µM,4
CSC[C@@]12C[C@@H]1[C@@H](n1cnc3c(NC(C4CCCC4)C4CCCC4)nc(SC)nc31)[C@H](O)[C@@H]2O,ligand displacement,radioligand,10 µM,15
O=C(Nc1cccnn1)N1CCN([C@@H]2CCOc3cc(C(F)(F)F)ccc32)CC1,cell-free assay,,20 µM,17
COc1ccc(S(=O)(=O)N2CCCCC2)cc1C,ligand displacement,radioligand,10 µM,< 30
COc1ccc(SC[C@@]23C[C@@H]2[C@@H](n2cnc4c(NC(C5CCCC5)C5CCCC5)nc(Cl)nc42)[C@H](O)[C@@H]3O)cc1OC,ligand displacement,radioligand,10 µM,39
CC(C)N1CCC[C@H]1CNC(=O)c1cn(C2CCCC2)c(=O)c2c1c1ccccc1n2C,ligand displacement,radioligand,10 µM,-1
C[C@H](C(=O)N[C@H]1COc2ccccc2[C@@H]1S(C)(=O)=O)c1ccc(F)cc1,cell-free assay,,10 µM,1
COCc1c(-c2cc3cc(C)cc(OC)c3s2)c2c(N)ncnn2c1CN1CCNC(=O)C1,ligand displacement,radioligand,10 µM,16
CCSC[C@@]12C[C@@H]1[C@@H](n1cnc3c(NC(C4CCCC4)C4CCCC4)nc(Cl)nc31)[C@H](O)[C@@H]2O,ligand displacement,radioligand,10 µM,54
c1ccc(C(NCCNC(c2ccccc2)c2ccccc2)c2ccccc2)cc1,cell-free assay,,10 µM,30
CN(CCN1CCC(OC(=O)Nc2ccccc2-c2ccccc2)CC1)C(=O)c1ccc(CN2CCC(C(N)=O)CC2)cc1,ligand displacement,radioligand,1 µM,0
